The values that follow come from ChEMBL document CHEMBL3272242, “Sulfamylurea hypoglycemic agents. 6. High-potency derivatives” (J Med Chem, 1976).

SMILES strings stand for the structures.

In test [1] the test system is Rattus norvegicus. Briefly: Hypoglycemic activity in 18 to 24 hrs-fasted rat assessed as reduction in blood glucose at 15 mg/kg, ip measured after 1 hr relative to saline-treated control. Format: functional. The arrangement: scale not given: the % may be the effect or the level left. The settings on record: route intraperitoneal. Put shortly: (§1)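 Unanesthetized male Charles River rats (200–250 g), fasted 18–24 h, in groups of five or six. Single ip dose. Tail-vein blood drawn before dosing and 1 h after. Glucose measured by ferricyanide reduction micromethod on an autoanalyzer. Value is the percent fall in blood glucose at 1 h versus a saline-treated control group. Significance levels are p < 0.05, 0.01 and 0.001.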

Test [2] deals with Rattus norvegicus. Briefly: Hypoglycemic activity in 18 to 24 hrs-fasted rat assessed as reduction in blood glucose at 5 mg/kg, ip measured after 1 hr relative to saline-treated control. Format: functional. Particulars: route intraperitoneal. The arrangement: scale not given: the % may be the effect or the level left. Summed up:
as §1

For the compound `Cn1cc(C(=O)NCCC2CCN(S(=O)(=O)NC(=O)NC3CCCCC3)CC2)c(=O)n(C)c1=O`, the Activity in test [1] came out at 15%. The same measure, in the same setting: the figure for `CSc1ccc(C(F)(F)F)cc1C(=O)NCCC1CCN(S(=O)(=O)NC(=O)NC2CCCCC2)CC1` is 24%; for `O=C(NC1CCCCC1)NS(=O)(=O)N1CCC(CCNC(=O)c2nsc3ccccc23)CC1` it is 17%; for `O=C(NC1CCCCC1)NS(=O)(=O)N1CCC(CCNC(=O)c2ccc3c(c2)OCO3)CC1` it is 17%. On to `O=C(NC1CCCCC1)NS(=O)(=O)N1CCC(CCNC(=O)c2cccc3c2OCCO3)CC1`, for which the Activity is listed as 34% in test [2] and 42% in test [1]. For `CCCNC(=O)NS(=O)(=O)N1CCC(CCNC(=O)c2cccc3c2OCCO3)CC1`, the Activity in test [1] worked out at 25%. Consider `O=C(NC[C@@H]1C[C@@H]2C=C[C@@H]1C2)NS(=O)(=O)N1CCC(CCNC(=O)c2cccc3c2OCCO3)CC1`, for which the Activity in test [2] was 11%; in test [1], 40%.

Consider `CC(=O)NCCC1CCN(S(=O)(=O)NC(=O)NC[C@@H]2C[C@@H]3C=C[C@@H]2C3)CC1` (relative stereo), for which the figures for the Activity in test [2] and in test [1] were 18% and 25%, respectively. Take `O=C(NC[C@@H]1C[C@@H]2C=C[C@@H]1C2)NS(=O)(=O)N1CCC(CCNC(=O)c2cnsc2)CC1` (relative stereo): the Activity in test [1] came out at 14%. As to `Cc1ncsc1C(=O)NCCC1CCN(S(=O)(=O)NC(=O)NC[C@@H]2C[C@@H]3C=C[C@@H]2C3)CC1` (relative stereo), the Activity in test [2] came out at 11%; in test [1], 25%. As for `O=C(NC[C@@H]1C[C@@H]2C=C[C@@H]1C2)NS(=O)(=O)N1CCC(CCNC(=O)c2cscn2)CC1` (relative stereo), in test [1], the Activity is on record as 37%. Regarding `COc1ccc(C(=O)NCCC2CCN(S(=O)(=O)NC(=O)NC[C@@H]3C[C@@H]4C=C[C@@H]3C4)CC2)cn1` (relative stereo), the Activity in test [2] turned out to be 11%; in test [1], 32%. Regarding `O=C(NC[C@@H]1C[C@@H]2C=C[C@@H]1C2)NS(=O)(=O)N1CCC(CCNC(=O)c2cnccc2Cl)CC1` (relative stereo), the Activity in test [1] was found to be 12%. Take `O=C(NC[C@@H]1C[C@@H]2CC[C@@H]1O2)NS(=O)(=O)N1CCC(CCNC(=O)C2Oc3ccccc3O2)CC1` (relative stereo): the results for the Activity in test [2] and in test [1] were 15% and 38%, respectively. As to `CC#N.O=C(NC[C@@H]1C[C@@H]2CC[C@@H]1O2)NS(=O)(=O)N1CCC(CCNC(=O)c2nc3ccccc3s2)CC1` (relative stereo), the Activity in test [1] was found to be 30%. Take `O=C(NC[C@@H]1C[C@@H]2CC[C@@H]1O2)NS(=O)(=O)N1CCC(CCNC(=O)c2cccc3c2OCCO3)CC1` (relative stereo): the Activity in test [2] is listed as 15%; in test [1], 13%. `COc1ncccc1C(=O)NCCC1CCN(S(=O)(=O)NC(=O)NC[C@@H]2C[C@@H]3CC[C@@H]2O3)CC1` (relative stereo): in test [2], the Activity is 34%. The same measure, in the same setting: the figure for `COc1ncccc1C(=O)NCCC1CCN(S(=O)(=O)NC(=O)NC[C@H]2C[C@@H]3CC[C@@H]2O3)CC1` (relative stereo) is 14%. On the same count and under the same terms, then `COc1ncccc1C(=O)NCCC1CCN(S(=O)(=O)NC(=O)NC[C@@H]2C[C@@H]3CC[C@@H]2C3)CC1` (relative stereo), with 35%. As for `Cn1cc(C(=O)NCCC2CCN(S(=O)(=O)NC(=O)NC[C@@H]3C[C@@H]4CC[C@@H]3C4)CC2)c(=O)n(C)c1=O.O` (relative stereo), in test [2], the Activity was determined as 22%. In the case of `CCCn1cc(C(=O)NCCC2CCN(S(=O)(=O)NC(=O)NC[C@@H]3C[C@@H]4C=C[C@@H]3C4)CC2)c(=O)n(CC)c1=O.O` (relative stereo), in test [2], the Activity is reported as 19%.

`CCCCn1cc(C(=O)NCCC2CCN(S(=O)(=O)NC(=O)NC[C@@H]3C[C@@H]4C=C[C@@H]3C4)CC2)c(=O)n(CCCC)c1=O` (relative stereo): the Activity in test [2] came to 12%.
